Lipid droplet – hepatic lipid droplet formation modulation. AML12 mouse hepatocytes, oleate lipid droplets, BODIPY imaging. inhibition, % at 6.5 µM. 240,000 tested, 0.4% active. AID 1656;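 active means lipid droplet intensity inhibited by at least 50%, with more than 500 cells counted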
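Test system: AML12 hepatocytes (mouse); reagent: oleate loading, 100 µM; dosing: one dose, 6.5 µM compound; incubation: overnight exposure; signal: fluorescence imaging, 20x objective, two fields per well; read-out basis: % inhibition of corrected integrated BODIPY droplet signal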
Lmaj promast – Leishmania major promastigote growth inhibition; Leishmania major promastigotes, resazurin fluorescence viability; inhibition, % at 10 µM; 200,000 tested, 9% active; in the data active means inhibition above about 50%;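 further: promastigotes grown with compound for 44 hours at 28 °C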
DTT redox prof – compounds producing H2O2 with reducing agent – biochemical, NIH compound library profiling, artefact control for MLSCN library redox annotation, primary screen | activation, % at 10 µM | AID 878 | 200,000 tested, 0.03% active | DTT-dependent redox cycling H2O2, phenol red/HRP absorbance; 100% = 100 µM peroxide control, 0% = buffer;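 active means activation of at least 50% relative to the plate's high and low controls in the primary single-dose screen; inactive means activation below 50%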;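 further: compound incubated with DTT at 0.8 mM final as the reducing agent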
T cruzi inh – blocks replication of Trypanosoma cruzi | T. cruzi beta-gal in NIH3T3, luminescence, 90 h | inhibition, % (no concentration beside the values) | 300,000 tested, 1.4% active | AID 1885;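 active means mean inhibition across valid replicates above about 55%, limit read from the data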;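 further: signal also drops with host cell toxicity which is not excluded here; 0% = plate median of DMSO wells and 100% = zero luminescence signal; higher percent means less beta-gal luminescence so fewer parasites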
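Assay system: NIH/3T3 host cells with β-galactosidase reporter T. cruzi; input: 5,000 host fibroblasts per well; compound: single 50 nL compound addition per well in DMSO; timing: ≥90 h infection period, 3 h prior cell attachment; measured by: GalScreen β-gal luminescence, detergent lysis, 60 min; evaluation: percent inhibition of parasite-derived β-gal signal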
MPTP inh – inhibitors of mitochondrial permeability transition pore | isolated mouse mitochondria, Ca2+ swelling absorbance, 30 min | inhibition, % at 10 µM | 360,000 tested, 1.4% active;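 active means inhibition of 50% or more, scaled per plate between neutral and stimulator controls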;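 further: 0% = DMSO wells given calcium and 100% = 1 mM EGTA wells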
Starred values were filed as active, the others as inactive; . = no result given. Many of the other results were omitted from the sample, so hits are more common in it than they were.

SMILES | Lipid droplet | Lmaj promast | DTT redox prof | T cruzi inh | MPTP inh
CCOC(=O)c1cnc2c(-c3ccc(F)cc3)cnn2c1C(F)(F)F | -3 | 97* | 0 | . | -1
ON/C=N/C(=S)Nc1ncc(C(F)(F)F)cc1Cl | -6 | 90* | 0 | 3 | -2
CC1(C)CC(=O)C2=C(C1)N(c1ccc(F)cc1)C(=O)CC2c1cccnc1 (configuration not stated) | -69 | -7 | -2 | -6 | -2
COC(=O)Cn1c(=NC(=O)c2ccc([N+](=O)[O-])s2)sc2cc(Br)ccc21 | 4 | 100* | 0 | 48 | .
COc1cccc(CNC(=O)CCC2CCCN(C(=O)Cc3ccccc3F)C2)c1 (configuration not stated) | -20 | -1 | -2 | 11 | 4
O=C(c1ccc(Cl)cc1)C1CCCN(Cc2cccn2-c2cccnc2)C1 (configuration not stated) | -2 | 87* | -1 | 58* | 0
CC(C)C(c1nnnn1Cc1ccc(F)cc1)N1CCN(Cc2ccc3c(c2)OCO3)CC1 (configuration not stated) | . | 68* | 0 | 29 | 2
CC(=O)N(Cc1ccc(F)cc1)C1=C(NCCc2ccccc2)C(=O)c2ccccc2C1=O | -15 | 100* | 0 | 39 | 1
COC(=O)c1ccccc1NC(=S)N(Cc1ccc2c(c1)OCO2)Cc1cc2ccc(C)cc2[nH]c1=O | -19 | 97* | 0 | 41 | 1
Cc1c(Cl)cccc1-n1c(SCC(=O)NCc2ccccc2Cl)nnc1-c1ccncc1 | . | 100* | 2 | 38 | -3
Cc1cc(C(=O)OCC(=O)N2CCC(c3ccccc3)=N2)ccc1[N+](=O)[O-] | . | . | . | 2 | 1
CCC(C)(C)n1nnnc1C(c1cccs1)N1CCCCC1 (configuration not stated) | -6 | 14 | -1 | -3 | 1
COc1ccc(OC)c(Cc2nnc(CCC(=O)NCc3ccsc3)o2)c1 | 8 | -7 | -1 | -10 | -4
Cc1ccc(-n2nc3c(N4CCC(C(=O)NCCc5ccccc5C)CC4)nnc(C)c3c2C)cc1 | -9 | . | . | 55* | -3
CCCCNCCCOc1cc(Cl)ccc1Cl | 5 | 98* | 1 | 14 | 3
CCCNC(=O)N[C@H]1C=C[C@H](CC(=O)NC2CCCCC2)O[C@@H]1CO | . | . | . | . | 0
COc1ccc(/C=C2\SC(=S)N(Cc3cccnc3)C2=O)cc1C | -21 | 16 | 0 | -5 | 0
C=CCc1ccccc1OCCCCN1CCCC1 | -1 | 77* | -2 | 22 | -1
O=C(O)CCC(=O)Nc1ccccc1C(=O)NCc1ccco1 | -6 | -6 | 3 | 2 | -2
C=CCn1c2ccccc2c2nnc(SCCN3CCCCC3)nc21 | -19 | . | . | 46 | 0
CCOc1ccccc1-c1cc(C(=O)N/N=C/c2ccc3c(c2)OCO3)c2ccccc2n1 | -20 | 51* | 0 | . | 2
CC(=O)Nc1ccc(N2C(=O)CSC2c2cccc([N+](=O)[O-])c2)cc1 (configuration not stated) | -10 | 0 | -2 | 6 | -1
CCCCn1c(N)c(N(CC)C(=O)c2c(C)noc2C)c(=O)[nH]c1=O | . | . | . | . | 0
CCC(CC)C(=O)c1c[nH]c(C(=O)N2CCN(c3ccccc3)CC2)c1 | 3 | -5 | 0 | 0 | 3
CCCCCn1c(N2CCC(Cc3ccccc3)CC2)nc2c1c(=O)[nH]c(=O)n2C | . | 99* | -1 | 57* | -2
SMILES | Lipid droplet | Lmaj promast | DTT redox prof | T cruzi inh | MPTP inh
OC(COc1ccccc1)CN1CCOCC1 (configuration not stated) | -7 | -1 | -1 | -14 | 0
O=C(Cn1ncc(Cl)c(Cl)c1=O)N1CCN(S(=O)(=O)c2ccc3ccccc3c2)CC1 | -4 | 99* | 0 | 51 | 1
COc1ccc(C(c2nnnn2CCc2ccccc2)N2CCN(C3CCCC3)CC2)cc1OC (configuration not stated) | . | 100* | 0 | -23 | 5
COc1cc2c(cc1OC)C(c1ccc(Br)cc1)NCC2 (configuration not stated) | . | . | . | 57* | 2
CCOc1ccc(C(=O)N[C@H](C(=O)Nc2ccc(S(=O)(=O)Nc3nccs3)cc2)C(C)C)cc1 | . | . | . | . | 0
Cc1ccc(S(=O)(=O)NC(=O)Cn2nnc(-c3ccccc3)c2COc2ccc3ccccc3c2)cc1 | . | . | . | . | 3
Cc1cccc(/C(N)=N/OC(=O)N2c3ccccc3Sc3ccccc32)c1 | . | 71* | 2 | 43 | 0
CC(=O)NC12CC3CC(C1)CC(C(=O)NCc1ccc(C)cc1)(C3)C2 | 18 | . | . | 1 | -3
CSc1ccc(CN2CCC(O)CC2)cc1 | . | 81* | 3 | . | .
CCCN(CCC)CC(O)CN(c1cc([N+](=O)[O-])ccc1OC)S(=O)(=O)c1ccccc1 (configuration not stated) | . | 63* | -1 | -19 | -1
COc1cccc(/C=N/NC(=O)c2cc3c(OC)cccc3[nH]2)c1O | 0 | 95* | 0 | -1 | 1
O=C(NCc1ccc(Cl)cc1)c1ccc(S(=O)(=O)N2CCCCC2)cc1 | . | . | . | . | 1
Cc1ccc(OCCCOc2cccc3cccnc23)cc1C | . | 2 | 2 | -1 | 1
CCCCn1nnc(NC(=O)Cc2ccc(Cl)cc2)n1 | 16 | -4 | 1 | 4 | -4
Oc1ccc(Br)cc1/C=N/N1CCCCC1 | -3 | 52* | -1 | -17 | 2
Cc1ccc(-c2nc(CS(=O)(=O)CC(=O)Nc3cc(F)ccc3F)c(C)o2)cc1 | 6 | . | . | 2 | 0
O=C(c1cccs1)N1CCc2c([nH]c3ccccc23)C1c1ccccn1 (configuration not stated) | -7 | 17 | -1 | 8 | 1
COc1cccc(CN2CCN(Cc3cccc4c3OCO4)CC2CCO)c1 (configuration not stated) | 13 | 8 | -1 | 33 | 0
CC(NC(=S)NCc1ccccc1)C12CC3CC(CC(C3)C1)C2 (configuration not stated) | 9 | 6 | -3 | -26 | -3
CCOC(=O)C(NC(=O)c1cccc(Cl)c1)(OCc1ccc(F)cc1)C(F)(F)F (configuration not stated) | 64* | 6 | 0 | -2 | 8
CN1CCN(S(=O)(=O)c2ccc(NC(=O)COc3ccccc3)cc2)CC1 | 20 | -1 | 0 | -42 | 1
COc1ccc(S(=O)(=O)NC2CC2)cc1Br | 0 | . | . | -14 | 0
Cc1cccc2sc(N(CCCN(C)C)C(=O)c3ccc4ncsc4c3)nc12 | -20 | . | . | 38 | -2
O=c1c2ccccc2nnn1CSc1nnc(Nc2ccccc2)s1 | . | -9 | 0 | 2 | -2
O=C(O)C(Cc1c[nH]c2ccccc12)N1C(=O)C2C3c4ccccc4C(c4ccccc43)[C@@H]2C1=O (some centres not stated) | 4 | . | . | -7 | 1
CC(C)=CCC[C@H](C)CC1Cc2[nH]c(=S)[nH]c(=O)c2C(c2ccc(Cl)cc2)O1 (some centres not stated) | . | . | . | . | -1
CCCCC(=O)OCc1c(-c2cccc(OC)c2)ncc2ccccc12 | . | . | . | . | 0
O=[N+]([O-])c1cc(Cl)ccc1N1CCCC1 | 6 | -1 | -1 | -3 | 2

Bioassay records from PubChem.
